# DNMT1 inh – human DNMT1 methyltransferase inhibitors, primary screen, biochemical, molecular beacon, fluorescence, HinP1I cleavage, uHTS | DNA (cytosine-5)-methyltransferase 1 (Homo sapiens), P26358 | inhibition (reported as % activation of signal), % at 10 µM | 360,000 tested, 0.83% active | AID 588458, 2011; in the data active means inhibition above about 50%
# Rpn11 inh – Rpn11 (PSMD14) deubiquitinase inhibitors, primary screen, biochemical, fluorescence polarization, uHTS | human 26S proteasome, Ub4-pepOG fluorescence polarization; 20S core pre-blocked with epoxomicin | inhibition, % at 20 µM | 360,000 tested, 0.59% active | AID 588493, 2011;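 active means inhibition at 20 µM, scaled to each plate's controls, above about 33%, limit read from the data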
# Scp1 inh – Scp-1 phosphatase inhibitors, primary screen, biochemical, colorimetric, uHTS; Carboxy-terminal domain RNA polymerase II polypeptide A small phosphatase 1 (Homo …; inhibition, % at 20 µM; Recombinant Scp1, phosphopeptide, malachite green phosphate absorbance; 340,000 tested, 0.88% active;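 active means inhibition above about 50% at 20 µM, limit read from the data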;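 further: plate controls were DMSO wells with enzyme for no effect and wells lacking enzyme for full effect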
#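 Material – SCP-1 phosphatase catalytic domain, residues 76-261 · Buffer or medium – Acidic Tris acetate buffer with magnesium and detergent · Also added – Phospho 17-mer peptide substrate · Compound – single 20 µM dose, 1% DMSO · Times – 45 min room-temperature reaction, 5 min colour, 30 min stabiliser · Technique – Phosphate-binding colour reagent, absorbance read at 630 nm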
# STEP inh – STEP phosphatase inhibitors, primary screen, biochemical, fluorescence intensity, uHTS; Tyrosine-protein phosphatase non-receptor type 5 (Homo sapiens), P54829; recombinant STEP, OMFP fluorogenic substrate; inhibition, % at 20 µM; 360,000 tested, 0.25% active; AID 588621, 2011;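 active means inhibition at 20 µM, scaled per plate between control wells, above about 37%, limit read from the data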;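 further: 0% = DMSO with enzyme and substrate and 100% = substrate only without enzyme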
#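 Material: STEP (striatal-enriched tyrosine phosphatase) enzyme, cell-free; Compound dosing: 20 µM single dose in 1% DMSO; Technique: fluorescence read at 480 nm ex / 540 nm em; Times: reaction 20 min, ambient temperature; Medium: 50 mM Bis-Tris pH 6.0 with 2.5 mM DTT and 0.005% Tween 20; Also added: OMFP at 25 µM.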
# LMPTP inh – LMPTP phosphatase inhibitors, primary screen, biochemical, fluorescence intensity, uHTS; inhibition, % at 20 µM; recombinant LMPTP-A, OMFP fluorogenic substrate; Low molecular weight phosphotyrosine protein phosphatase (Homo sapiens), P24666; 360,000 tested, 0.22% active;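 active means compounds that cut the enzyme signal by at least half of the control window in the single-dose screen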;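 further: plate controls were DMSO wells with enzyme plus substrate for no effect and substrate without enzyme for full effect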
#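 Buffer or medium: Bis-Tris pH 6.0, DTT, detergent; Assay system: LMPTP-A enzyme; Quantity: 0.625 nM enzyme; Detection: endpoint fluorescence intensity; Times: 50 min dark incubation at room temperature; Controls: substrate-only low control, DMSO enzyme-plus-substrate high control; Doses: single 20 µM dose; Read-out: percent inhibition versus substrate-only and uninhibited controls; Reagent: 400 µM OMFP.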
# Beacon interf DR – spectral interference with molecular beacon fluorescence, dose response, artefact control for DNMT1 inhibitor project, biochemical, fluorescent molecular beacon. AID 602382, 2012. 200 tested, under 10 active. shares compounds with DNMT1 inh. IC50, µM. spectral interference counter-screen
# DNMT1 inh conf – DNMT1 methyltransferase inhibitor retest, confirmation, biochemical, molecular beacon, fluorescence, single concentration | 2,300 tested, 8% active | inhibition, % at 10 µM | shares compounds with DNMT1 inh | AID 602385, 2012 | DNMT1 molecular beacon HinP1I cleavage;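 active means average inhibition of at least 30% in the single-concentration confirmation test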
# Beacon interf – beacon fluorescence artifact counter-screen; activation (fluorescence interference), % at 10 µM; shares compounds with DNMT1 inh; 2,300 tested, 1% active; DNMT1 molecular beacon spectral interference counterscreen, fluorescence 485/520;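 active means activation of at least 30% at 10 µM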;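 further: DNMT1 catalytic domain with a HinP1I cleavage step and a FAM/dabcyl DNA beacon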
# Rpn11 inh conf – Rpn11 (PSMD14) deubiquitinase inhibitors, confirmation, biochemical, fluorescence polarization, single concentration; inhibition, % at 20 µM; AID 602318, 2012; purified human 26S proteasome, Ub4-pepOG fluorescence polarization; proteasome pretreated with epoxomicin; shares compounds with Rpn11 inh; 1,900 tested, 29% active; in the data active means inhibition above about 40%
# MMP-2 inh – MMP-2 enzyme inhibition, confirmation, counter-screen for RPN11 inhibitor project, biochemical, fluorescence, single concentration | recombinant MMP-2, FRET peptide cleavage fluorescence | shares compounds with Rpn11 inh | 1,900 tested, 4% active | inhibition, % at 20 µM; in the data active means inhibition above about 40%;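 further: human MMP-2 activated beforehand with APMA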
# Thrombin inh – bovine thrombin protease inhibition, confirmation, counter-screen for Rpn11 inhibitor project, biochemical, fluorescence polarization, single concentration; bovine thrombin cleavage of Ub4-pepOG; shares compounds with Rpn11 inh; inhibition, % at 20 µM; 1,900 tested, 13% active;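 active means mean inhibition at least 40% at 20 µM, or signal 3 deviations below plate average, so some actives read negative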;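 further: plate controls were thrombin with DMSO for no effect and buffer wells lacking thrombin for full effect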
# STEP inh conf – STEP phosphatase inhibitor hit confirmation, biochemical, fluorescence intensity, single concentration; AID 623866, 2012; 520 tested, 32% active; inhibition, % at 20 µM; recombinant STEP, OMFP fluorogenic substrate; shares compounds with STEP inh;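 further: 0% = enzyme with substrate plus DMSO and 100% = substrate without enzyme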
# * hit, by the source's call; . = not tested or not shown; + = active, no number. In the library only some 2% were active in any assay of this set; here they are far more common. Unless noted, how the calls were made is not given here.
SMILES,DNMT1 inh,Rpn11 inh,Scp1 inh,STEP inh,LMPTP inh,DNMT1 inh conf,Beacon interf,Rpn11 inh conf,MMP-2 inh,Thrombin inh,others
CCOC(=O)[C@]12Cc3c(cc(OC)c(OC)c3OC)[C@H]1N(C1CCCCC1)C(=O)c1cc(OC)ccc12,.,.,.,.,1,.,.,.,.,.,
COc1cccc(OCc2nc3ncc(Br)cc3[nH]2)c1,6,4,-7,-2,0,.,.,.,.,.,
COc1ccc(C2CC(c3ccccc3OC(C)=O)=NN2C(C)=O)cc1 (stereo unspecified),-1,-4,-11,3,-1,.,.,.,.,.,
CCOC(=O)C1CCN(c2nc(C)cc(C)c2C#N)CC1,0,-6,-4,3,1,.,.,.,.,.,
CCN(C(=O)c1cccs1)c1nc(-c2ccc(OC)cc2)cs1,3,0,-13,5,4,.,.,.,.,.,
CCC(=O)Nc1c(C#N)c2nc3ccccc3nc2n1C1CCCCC1,94*,92*,28,3,2,2,-1,6,-29,-5,
O=C(Cn1c(CO)nc2ccccc21)Nc1ccc2c(c1)OCCCO2,2,-5,1,-2,-1,.,.,.,.,.,
Cc1c(C(=O)NCCC2=CCCCC2)oc2ccc(S(=O)(=O)N3CCOCC3)cc12,-6,4,-11,4,3,.,.,.,.,.,
Cc1csc(NC(=O)CCn2c(=O)oc3ccccc32)n1,3,-7,-12,1,-1,.,.,.,.,.,
O=C(CCCN1C(=O)/C(=C/c2ccco2)SC1=S)Nc1ccccc1C(=O)O,86*,68*,69*,48*,19,1,-2,4,38,-1,
NC(N)=NCCCS(=O)(=O)Nc1ccc(Nc2c3ccccc3nc3cc([N+](=O)[O-])ccc23)cc1,67*,73*,5,48*,63*,72*,-16,-13,-35,48*,Beacon interf DR=>99;STEP inh conf=6
C[C@@H](NC(=O)c1ncn2c1c(=O)[nH]c1ccc(Br)cc12)c1ccccc1,93*,+,.,50*,58*,4,0,4,2,-3,STEP inh conf=-1
O=c1c2ccccc2nc2sc(Nc3cccc(Cl)c3)nn12,107*,21,41,70*,72*,0,0,.,.,.,STEP inh conf=10
O=C(Nc1ccc(N2CCCC2)cc1)c1cc2ccccc2o1,65*,69*,0,1,26,4,-2,23,6,0,
CCCS(=O)(=O)NC(=O)C1(C)CCN(C(=O)c2c(F)cccc2F)C1 (stereo unspecified),0,-2,.,-2,-1,.,.,.,.,.,
O=c1c(Cl)c(N/N=C/c2ccc(Cl)cc2)cnn1-c1ccccc1,80*,115*,20,3,54*,5,2,17,-15,2,
O=C(COC(=O)c1ccc(S(=O)(=O)N2CCCCC2)cc1)NC1CCCCC1,3,2,.,1,16,.,.,.,.,.,
CC(=O)NN1C(=O)/C(=C\c2ccc(Br)o2)SC1=S,81*,50*,6,17,2,2,2,12,-20,18,
O=C(O)CCCCCN1C(=O)/C(=C/c2cn(-c3ccccc3)nc2-c2cccs2)SC1=S,83*,51*,39,1,2,46*,-1,84*,-18,48*,Beacon interf DR=81*
COc1ccc(C(=O)NC(=S)Nc2ccc(N3CCOCC3)cc2)cc1Cl,-4,9,-3,3,2,.,.,.,.,.,
COc1ccc(C2CC(c3cccc([N+](=O)[O-])c3)=NN2/C(C)=C/C(C)=O)cc1 (stereo unspecified),57*,90*,.,-1,2,1,0,142*,-4,151*,
CC(/C=C1\SC(=S)N(CCC(=O)Nc2cccc(C(=O)O)c2)C1=O)=C\c1ccccc1,80*,40*,-9,3,12,12,2,122*,-6,28,
COC(=O)[C@H](CCSC)NC(=O)Cn1cc(C)c(=O)[nH]c1=O,-22,-9,1,-1,-1,.,.,.,.,.,
CCCCn1c(N)c(-c2nc3ccccc3s2)c2c([N+](=O)[O-])nn(C)c(=O)c21,-14,-5,3,3,1,.,.,.,.,.,
CCCCCCCC(=O)Nc1ccc(C(=O)N/N=C/c2cccc([N+](=O)[O-])c2)cc1,78*,38*,96*,24,0,5,2,3,-34,-11,
CC(C)c1ccc(NC2CCCN(C(=O)CN3CCCCC3=O)C2)cc1 (stereo unspecified),-1,4,.,2,-1,.,.,.,.,.,
CCCCn1c(NC(=O)CC)c(C#N)c2nc3ccccc3nc21,74*,189*,11,28,0,1,2,38,-19,-17,
CCc1nc2c(OCC=C(C)C)cccn2c1N(C)C(=O)c1ccc(OC)cc1,-1,-4,.,0,0,.,.,.,.,.,
C=CCn1c(SCC(=O)Nc2ccc(-c3nc4ccc(C)cc4s3)cc2)nnc1-c1ccccc1,74*,64*,61*,10,7,5,-3,81*,-18,-3,
